Measurements from ChEMBL document CHEMBL1138681, “Identification of structurally diverse growth hormone secretagogue agonists by virtual screening and structure-activity relationship analysis of 2-formylaminoacetamide derivatives” (J Med Chem, 2004).
The source made the active and inactive calls. The calls are words filed in the database; no cut-off is given here.

What was measured:
[1] = biological target: T1, Growth hormone secretagogue receptor type 1 (Homo sapiens, UniProt Q92847); experiment: Tested for growth hormone secretagogue activity in A93 cell line using a calcium flux assay at 10 uM (Relative to compound T1); NA means not active; format: functional, cell-based
[2] = biological target: T1, Growth hormone secretagogue receptor type 1; experiment: Binding affinity for human growth hormone secretagogue receptor using [125I]ghrelin; NA means not active
Summary of the method: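 Radioligand displacement with (125I)ghrelin (human) at GHS receptor, run by a contract lab following published methods; Ki values reported; binding curves in supplement.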

[3] = biological target: T1, Growth hormone secretagogue receptor type 1; experiment: Tested for growth hormone secretagogue activity in A93 cell line using a calcium flux assay at 10 uM (Relative to compound T1); format: functional, cell-based
[4] = biological target: T1, Growth hormone secretagogue receptor type 1; experiment: Binding affinity for human growth hormone secretagogue receptor was determined using [125I]ghrelin
Summary of the method: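 Competition binding with (125I)ghrelin (human) at the GHS receptor, run by a contract laboratory following published methods. Ki values were derived from binding curves.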

T1 sequence (Q92847 whole entry): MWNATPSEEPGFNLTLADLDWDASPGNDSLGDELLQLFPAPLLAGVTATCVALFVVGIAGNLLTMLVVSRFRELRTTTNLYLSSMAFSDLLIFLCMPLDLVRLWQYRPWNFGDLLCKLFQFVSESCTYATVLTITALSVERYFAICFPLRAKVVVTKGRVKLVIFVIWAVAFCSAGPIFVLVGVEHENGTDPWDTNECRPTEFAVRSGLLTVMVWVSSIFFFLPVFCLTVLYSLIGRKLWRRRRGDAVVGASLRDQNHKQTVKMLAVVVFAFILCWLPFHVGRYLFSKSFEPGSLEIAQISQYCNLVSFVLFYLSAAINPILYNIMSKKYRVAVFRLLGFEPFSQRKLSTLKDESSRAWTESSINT

| SMILES | Activity [1] | Activity [3] | Ki [4] [nM] | further results |
| --- | --- | --- | --- | --- |
| O=C(NC1CCCC1)C(c1ccncc1)N(CCCN1CCOCC1)C(=O)c1ccc(-c2ccccc2)[nH]1 (stereo unspecified) | inactive |  |  |  |
| Cc1ccc(CC(C(=O)NC2CCCCC2)N(C(=O)c2ccc(-c3ccccc3)[nH]2)C2CCCC2)o1 (stereo unspecified) | inactive |  |  |  |
| CC(C)(C)NC(=O)C(c1ccc(F)cc1)N(CCCN1CCOCC1)C(=O)c1ccc(-c2ccccc2)[nH]1 (stereo unspecified) |  |  |  | Ki [2]: Not Active |
| Cc1ccc(CC(C(=O)NC2CCCCC2)N(Cc2ccccc2)C(=O)c2ccc(-c3ccccc3)[nH]2)o1 (stereo unspecified) | inactive |  |  |  |
| O=C(NC1CCCCC1)C(c1ccc(F)cc1)N(C(=O)c1ccc(-c2ccccc2)[nH]1)c1ccccc1 (stereo unspecified) | inactive |  |  |  |
| O=C(NC1CCCC1)C(c1ccncc1)N(C(=O)c1ccc(-c2ccccc2)[nH]1)c1ccccc1 (stereo unspecified) | inactive |  |  |  |
| O=C(NC1CCCCC1)C(c1ccc(F)cc1)N(CCN1CCOCC1)C(=O)c1ccc(-c2ccccc2)[nH]1 (stereo unspecified) | inactive |  |  |  |
| CCN(CC)CCCN(C(=O)c1ccc(-c2ccccc2)[nH]1)C(C(=O)NC1CCCCC1)c1cc(OC)c(OC)c(OC)c1 (stereo unspecified) | inactive |  |  |  |
| CCN(CC)CCN(C(=O)c1ccc(CN2CCCCC2)o1)C(C(=O)NC1CCCCC1)c1ccc(N(C)C)cc1 (stereo unspecified) | inactive |  |  |  |
| COc1ccc(CN(C(=O)c2ccc(-c3ccccc3)[nH]2)C(C(=O)NC2CCCCC2)c2ccc(F)cc2)cc1 (stereo unspecified) | inactive |  |  |  |
| CCN(CC)CCN(C(=O)c1ccc(CN2CCCCC2)o1)C(C(=O)NC1CCCCC1)c1ccc(F)cc1 (stereo unspecified) |  |  |  | Ki [2]: Not Active |
| O=C(NC1CCCCC1)C(c1ccc(F)cc1)N(CCCN1CCOCC1)C(=O)c1ccc(CN2CCOCC2)o1 (stereo unspecified) | inactive |  |  |  |
| COc1ccc(CN(C(=O)c2ccc(-c3ccccc3)[nH]2)C(C)C(=O)NC2CCCCC2)cc1 (stereo unspecified) | inactive |  |  |  |
| CCN(CC)CCN(C(=O)c1ccc(-c2ccccc2)[nH]1)C(C(=O)NC1CCCCC1)c1c[nH]c2ccccc12 (stereo unspecified) | inactive |  |  |  |
| CCN(CC)CCCN(C(=O)c1ccc(-c2ccccc2)[nH]1)C(C)C(=O)NC(C)(C)C (stereo unspecified) |  | 0.38 | 1180 |  |
| CCN(CC)CCCN(C(=O)c1ccc(-c2ccccc2)[nH]1)C(C(=O)NCc1ccc(F)cc1)c1ccc(F)cc1 (stereo unspecified) |  | 0.45 | 1150 |  |
| CCN(CC)CCN1C(=O)[C@@](O)(c2ccccc2Cl)c2c1cc(C(N)=O)cc2C(F)(F)F |  |  |  | IC50 [4]: 1.2 nM |
| O=C(NC1CCCCC1)C(c1ccc(F)cc1)N(C(=O)c1ccc(-c2ccccc2)[nH]1)C1CCCCC1 (stereo unspecified) | inactive |  |  |  |
| O=C(NC1CCCCC1)C(c1ccc(F)cc1)N(CCCN1CCOCC1)C(=O)c1ccc(-c2ccccc2)[nH]1 (stereo unspecified) |  |  |  | Ki [2]: Not Active |
| CCN(CC)CCCN(C(=O)Cn1nnc(-c2ccc(OC)c(OC)c2)n1)C(C(=O)NC1CCCCC1)c1ccc(F)cc1 (stereo unspecified) | inactive |  |  |  |
| CCN(CC)CCCN(C(=O)CCN1CCCc2ccccc21)C(C(=O)NC1CCCCC1)c1ccc(F)cc1 (stereo unspecified) |  | 0.31 | 2030 |  |
| CCN(CC)CCCN(C(=O)c1snc(C(N)=O)c1N)C(C(=O)NC1CCCCC1)c1ccc(F)cc1 (stereo unspecified) | inactive |  |  |  |

Continued, in another order:

| Activity [1] | Activity [3] | Ki [4] [nM] | SMILES | further results |
| --- | --- | --- | --- | --- |
| inactive |  |  | CCN(CC)CCCN(C(=O)c1ccc(-c2ccccc2)[nH]1)C(C(=O)NC1CCCCC1)c1cc(OC)ccc1OC (stereo unspecified) |  |
| inactive |  |  | CCN(CC)CCCN(C(=O)c1ccc(-c2ccccc2)[nH]1)C(C(=O)NC1CCCCC1)c1ccco1 (stereo unspecified) |  |
|  | 1.37 | 870 | CCCC(C(=O)NC1CCCCC1)N(CCCN(CC)CC)C(=O)c1ccc(-c2ccccc2)[nH]1 (stereo unspecified) |  |
|  | 0.24 | 1370 | CCN(CC)CCN(C(=O)c1ccc(-c2ccccc2)[nH]1)C(C(=O)NC1CCCCC1)c1ccc(F)cc1 (stereo unspecified) |  |
| inactive |  |  | CCN(CC)CCCN(C(=O)c1ccc(-c2ccccc2)[nH]1)C(C(=O)NC1CCCCC1)c1cccs1 (stereo unspecified) |  |
|  | 0.52 | 1320 | CCN(CC)CCCN(C(=O)c1ccc(-c2ccccc2)[nH]1)C(C(=O)NC1CCCCC1)c1ccc(O)cc1 (stereo unspecified) |  |
|  | 0.96 | 1920 | CCN(CC)CCCN(C(=O)c1ccc(-c2ccccc2)[nH]1)C(C)C(=O)NC1CCCCC1 (stereo unspecified) |  |
| inactive |  |  | CCN(CC)CCCN(C(=O)c1ccc(-c2ccccc2)[nH]1)C(C(=O)NC1CCCCC1)c1ccc(C)cc1 (stereo unspecified) |  |
|  | 0.32 | 2630 | CCN(CC)CCCN(C(=O)c1ccc(-c2ccccc2)[nH]1)C(C(=O)NC1CCCCC1)c1ccc(OC)c(OC)c1 (stereo unspecified) |  |
|  | 1.6 | 280 | CCCCC(C(=O)NC1CCCCC1)N(CCCN(CC)CC)C(=O)c1ccc(-c2ccccc2)[nH]1 (stereo unspecified) |  |
|  | 0.57 | 1290 | CCN(CC)CCCN(C(=O)c1ccc(-c2ccccc2)[nH]1)C(C(=O)NC1CCCCC1)c1ccc(F)cc1 (stereo unspecified) |  |
|  | 0.28 | 1170 | CCN(CC)CCCN(C(=O)c1ccc(-c2ccccc2)[nH]1)C(Cc1ccc(C)o1)C(=O)NC1CCCCC1 (stereo unspecified) |  |
| inactive |  |  | CCOC(=O)CN(C(=O)c1ccc(-c2ccccc2)[nH]1)C(C)C(=O)NC1CCCCC1 (stereo unspecified) |  |
| inactive |  |  | CCOc1ccc(C(C(=O)NC2CCCCC2)N(CCCN(CC)CC)C(=O)c2ccc(-c3ccccc3)[nH]2)cc1 (stereo unspecified) |  |
|  | 1.23 | 220 | CCC(C(=O)NC1CCCCC1)N(CCCN(CC)CC)C(=O)c1ccc(-c2ccccc2)[nH]1 (stereo unspecified) |  |
|  | 1.16 | 910 | CCN(CC)CCCN(C(=O)c1ccc(-c2ccccc2)[nH]1)C(C(=O)NC1CCCCC1)c1ccncc1 (stereo unspecified) |  |
